Source: ChEMBL document CHEMBL4138239, “Anti-inflammatory Dimeric 2-(2-Phenylethyl)chromones from the Resinous Wood of Aquilaria sinensis” (J Nat Prod, 2018)

Assays:
RAW264.7 [1] = experiment: Cytotoxicity against mouse RAW264.7 cells assessed as effect on cell viability up to 80 uM after 24 hrs by MTT assay; type: cell-based; conditions: raw264.7, 24 h
How it was run: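 Viability or proliferation of RAW264.7 cells was measured by MTT. Compounds were tested at up to 80 μM alongside LPS treatment for 24 h. They were made as DMSO stocks, with final DMSO below 0.2%. The assay was run to test whether lower NO reflected loss of cells.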

RAW264.7 [2] = experiment: Antiinflammatory activity in mouse RAW264.7 cells assessed as inhibition of LPS-induced nitric oxide production after 24 hrs by Griess assay; type: functional, cell-based; conditions: RAW264.7, 24 h
How it was run: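 RAW264.7 cells were obtained from the Peking Union Medical College Cell Bank and stimulated with LPS. Nitric oxide production was measured in the presence of test compounds. Compounds were made as DMSO stocks, with final DMSO below 0.2%. IC50 values are given as mean ± SD of three independent experiments. A positive control was included.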

Structure (SMILES)	Activity (RAW264.7 [1])	IC50 (RAW264.7 [2]) [µM]
COc1ccc(CCc2cc(=O)c3c(o2)[C@H](O)[C@H]2Oc4c(OC)ccc(CCc5cc(=O)c6cc(OC)ccc6o5)c4[C@@H]3[C@H]2O)cc1	Non-Toxic	7
COc1ccc2oc(CCc3ccc(OC)c4c3[C@H]3c5c(oc(CCc6ccccc6)cc5=O)[C@H](O)[C@@H](O4)[C@@H]3O)cc(=O)c2c1	Non-Toxic	8.5
COc1ccc2oc(CCc3ccc4c(c3)O[C@H]3[C@H](O)[C@@H]4c4c(oc(CCc5ccccc5)cc4=O)[C@@H]3O)cc(=O)c2c1	Non-Toxic	12
O=c1cc(CCc2ccccc2)oc2c1[C@H]1c3ccc4c(=O)cc(CCc5ccccc5)oc4c3O[C@H]([C@H]1O)[C@@H]2O	Non-Toxic	8.8
O=c1cc(CCc2ccccc2)oc2c1[C@H]1c3c(ccc4oc(CCc5ccccc5)cc(=O)c34)O[C@H]([C@H]1O)[C@@H]2O	Non-Toxic	7.6
O=c1cc(CCc2ccccc2)oc2c1[C@@H]1c3c(ccc4oc(CCc5ccccc5)cc(=O)c34)O[C@@H]([C@@H]1O)[C@H]2O	Non-Toxic	11.5
O=c1cc(CCc2ccccc2)oc2c1[C@@H]1c3ccc4c(=O)cc(CCc5ccccc5)oc4c3O[C@@H]([C@@H]1O)[C@H]2O	Non-Toxic	8.6
COc1ccc(CCc2cc(=O)c3c(o2)[C@@H](O)[C@@H]2Oc4ccc5oc(CCc6ccccc6)cc(=O)c5c4[C@H]3[C@@H]2O)cc1	Non-Toxic	9.3
COc1ccc2oc(CCc3ccc(OC)c4c3[C@@H]3c5c(oc(CCc6ccccc6)cc5=O)[C@@H](O)[C@H](O4)[C@H]3O)cc(=O)c2c1	Non-Toxic	8.5
COc1ccc(CCc2cc(=O)c3c(O)c(O)c(O)c(Cl)c3o2)cc1	–	4.4
COc1ccc(CCc2cc(=O)c3c(o2)[C@@H](O)[C@@H]2Oc4c(c(O)cc5c(=O)cc(CCc6ccc(OC)cc6)oc45)[C@H]3[C@@H]2O)cc1	Non-Toxic	10.5
